Results on 167 variants are retold here after the RNAGym collection of RNA variant scans (doi:10.1002/anie.201605470).

B1: Osa-1-4 twister ribozyme (parent)
chain: CCGCCUAACACUGCCAAUGCCGGUCCCAAGCCCGGAUAAAAGUGGAGGGGGCGG

In the data set the parent is B1. Put plainly: self-cleavage, relative activity (ratio to wild type); higher = more cleavage; co-transcriptional. In a few lines: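 Values are relative activity: the fraction cleaved, normalised to wild type. A doped DNA template for a 54-nucleotide twister ribozyme from Oryza sativa had 97 % wild-type base and 1 % of each other base at the 48 positions downstream of the cleavage site. The RNA was transcribed in vitro for 2 h at 37 °C so that it could cleave itself co-transcriptionally, then sequenced deeply, with cleavage status scored from the presence or absence of upstream sequence in reads.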
As to C26U G22U, the self-cleavage stood at 0.74. In the case of C26U G22C it was 0.08; in that of C26U G22A, 0.91; in that of C27G G42C, 0.07. The value for C27G G42A was 0.06.

Regarding C27G G42U, the self-cleavage is 0.02.

On to C26G G35U, for which the self-cleavage came to 0.09. Regarding C26G G35A, the self-cleavage was found to be 0.08.

C26G G35C: the self-cleavage is 0.07.

In the case of C26G G48C, the self-cleavage was determined as 0.74. The value for C26G G48U was 0.08; that for C26G G48A was 0.06; that for C26G U18C was 0.1. In the case of C26G U18A it was 0.09; in that of C26G U18G, 0.13; in that of C27A G48C, 0.05. In the case of C27A G48A it was 0.04. As to C27A G48U, the self-cleavage was 0.04. Regarding C26G G23U, the self-cleavage was determined as 0.02. The value for C26G G23A was 0.08. For C26G G23C, the self-cleavage amounted to 0.04. In the case of C26U C31G it was 0.07; in that of C26U C31U, 0.16; in that of C26U C31A, 0.05. In the case of C27A G47U it was 0.83.

C27A G47C: the self-cleavage was 0.36. With C27A G47A, the self-cleavage is 0.24.

Take C26U C9A: the self-cleavage worked out at 0.26. In the case of C26U C9U it was 0.55; in that of C26U C9G, 0.24. In the case of C26A G54C it was 0.05. The value for C26A G54U was 0.12; that for C26U C52U was 0.98; that for C26U C52G was 0.84.

As for C26U C52A, the self-cleavage amounted to 0.71. The value for C26U G51C was 0.07. The value for C26U G51A was 0.45; that for C26U G51U was 0.17. In the case of C26G G47C it was 0.04. For the variant C26G G47A, the self-cleavage was 0.05. Take C26G G47U: the self-cleavage was determined as 0.06. The value for C27A C52G was 0.25; that for C27A C52A was 0.23.

Take C27A C52U: the self-cleavage worked out at 0.33. Regarding C27G C52G, the self-cleavage was determined as 0.14. The value for C27G C52A was 0.08. In the case of C27G C52U it was 0.16; in that of C26G G51A, 0.1. The value for C26G G51C was 0.05. For C26G G51U, the self-cleavage is 0.06.

For C26U G30A, the self-cleavage came out at 0.03. The value for C26U G30U was 0.03; that for C26U G30C was 0.04. In the case of C26A U43G it was 0.04. The value for C26A U43C was 0.04. Regarding C26A U43A, the self-cleavage was determined as 0.05.

On to C26G G30U, for which the self-cleavage amounted to 0.03. The value for C26G G30A was 0.06. The value for C26G G30C was 0.05. In the case of C27A G50U it was 0.1.

C27A G50C: the self-cleavage amounted to 0.08. In the case of C27A G50A it was 0.22; in that of C26U U43C, 0.14. In the case of C26U U43A it was 0.32. In the case of C26U U43G it was 0.15; in that of C27G C33A, 0.03; in that of C27G C33U, 0.05. With C27G C33G, the self-cleavage was found to be 0.05. For the variant C26G U24A, the self-cleavage came to 0.04. The value for C26G U24C was 0.04; that for C26G U24G was 0.02; that for C27A G30U was 0.03.

Regarding C27A G30A, the self-cleavage came out at 0.02. In the case of C27A G30C it was 0.03. The value for C27A G19A was 0.09; that for C27A G19U was 0.04; that for C27A G19C was 0.03.

Consider C27A G35U, for which the self-cleavage was 0.16.

For C27A G35C, the self-cleavage worked out at 0.07. In the case of C27A G35A it was 0.39; in that of C27G G30C, 0.02; in that of C27G G30U, 0.02. The value for C27G G30A was 0.02; that for C26G U37C was 0.1. The value for C26G U37G was 0.1.

In the case of C26G U37A, the self-cleavage was determined as 0.09. Consider C26U G44U, for which the self-cleavage stood at 0.71. In the case of C26U G44A it was 0.4; in that of C26U G44C, 0.92; in that of C27A, 0.37.

With C27G, the self-cleavage was 0.13.

Take C26G G49U: the self-cleavage was 0.04. In the case of C26G G49A it was 0.04; in that of C26G G49C, 0.03; in that of C26G, 0.09. C26U: the self-cleavage is 0.98. Consider C27A U12C, for which the self-cleavage amounted to 0.06. In the case of C27A U12G it was 0.11. The value for C27A U12A was 0.07; that for C26A U24C was 0.02; that for C26A U24A was 0.03. In the case of C26A U24G it was 0.01; in that of C27G G50C, 0.05. Turning to C27G G50A, the self-cleavage came out at 0.09. The value for C27G G50U was 0.07; that for C27G G51A was 0.05; that for C27G G51U was 0.04.

For C27G G51C, the self-cleavage turned out to be 0.02. The value for C27A G13U was 0.02; that for C27A G13C was 0.01. The value for C27A G13A was 0.03.

In the case of C26A U18G, the self-cleavage came to 0.12. In the case of C26A U18C it was 0.06; in that of C26A U18A, 0.05. The value for C26G C33U was 0.07; that for C26G C33G was 0.04; that for C26G C33A was 0.05.

For the variant C27A G22C, the self-cleavage stood at 0.03. In the case of C27A G22A it was 0.1. The value for C27A G22U was 0.06; that for C27A U18A was 0.27. In the case of C27A U18G it was 0.34; in that of C27A U18C, 0.26; in that of C26U G47U, 0.06.

Turning to C26U G47C, the self-cleavage amounted to 0.07. The value for C26U G47A was 0.08. As for C26U C27A, the self-cleavage is 0.07. On to C26U C27U, for which the self-cleavage came to 0.24. The value for C26U C27G was 0.06.

Take C26U G13U: the self-cleavage worked out at 0.03. In the case of C26U G13A it was 0.05; in that of C26U G13C, 0.02; in that of C27G G34C, 0.05. The value for C27G G34U was 0.08.

As to C27G G34A, the self-cleavage amounted to 0.07.

For the variant C27A G34U, the self-cleavage was 0.17.

C27A G34C: the self-cleavage amounted to 0.09. As for C27A G34A, the self-cleavage came out at 0.18. In the case of C26U C33U it was 0.32; in that of C26U C33A, 0.09; in that of C26U C33G, 0.07. For the variant C27G G49A, the self-cleavage was 0.04. The value for C27G G49U was 0.04. The value for C27G G49C was 0.03; that for C27A G49C was 0.03. The value for C27A G49A was 0.04; that for C27A G49U was 0.04. As to C27A G51C, the self-cleavage came out at 0.05. Take C27A G51U: the self-cleavage came to 0.05. For C27A G51A, the self-cleavage amounted to 0.1. As for C27A G54C, the self-cleavage came to 0.11. Regarding C27A G54U, the self-cleavage turned out to be 0.35. In the case of C27A G54A it was 0.12; in that of C27A U43G, 0.15; in that of C27A U43A, 0.1. The value for C27A U43C was 0.1. The value for C27G C31U was 0.06; that for C27G C31G was 0.06.

Consider C27G C31A, for which the self-cleavage came to 0.01. In the case of C26U G23A it was 0.15. The value for C26U G23C was 0.04; that for C26U G23U was 0.04.

For C27G C32G, the self-cleavage was 0.05. In the case of C27G C32A it was 0.02; in that of C27G C32U, 0.05. The value for C27G C9A was 0.03; that for C27G C9U was 0.05.
